Data from ChEMBL document CHEMBL5712084, “Interactome Rewiring Following Pharmacological Targeting of BET Bromodomains” (Mol Cell, 2019).
The source made the active and inactive calls. The rule behind the calls is not given here.

Experiments:
[1] = biological target: Bromodomain-containing protein 2 (Homo sapiens) (UniProt P25440); conditions: U2OS, dose 500.0 nM, time 20.0 sec
[2] = biological target: T1, Bromodomain and extra-terminal motif (BET) (Homo sapiens) (UniProt P25440+O60885+Q58F21+Q15059); conditions: Flp-In-T-REx-293, dose 500.0 nM, time 10-240 min
[3] = biological target: T1, Bromodomain and extra-terminal motif (BET) (Homo sapiens); conditions: Flp-In-T-REx-293, dose 500.0 nM, time 10-240 min; remark: listed apart in the source
[4] = biological target: BRD4/BRD9 (Homo sapiens) (UniProt O60885+Q9H8M2); conditions: HEK293, dose 5.0 nmol
[5] = biological target: Bromodomain-containing protein 2 (Homo sapiens) (UniProt P25440); conditions: U2OS, dose 500.0 nM, time 12.0 hrs
[6] = test system: Bromodomain-containing protein 3 (Homo sapiens), Q15059 [UNDEFINED MUTATION]; assay: Inhibition of BRD3 mutant bromodomain in human U2OS cells assessed as accumulation of BRD3 mutant in nucleolus at 500 nM by live cell imaging; format: cell-based
Outline: (§1)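 Flp-In T-REx U-2 OS cells were grown in DMEM with GlutaMAX and 10% heat-inactivated FBS plus penicillin-streptomycin at 37°C and 10% CO2. eGFP-tagged constructs were expressed from a tetracycline-inducible pcDNA5-FRT-TO vector. Nuclear and nucleolar localisation and foci were followed by live-cell imaging.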

[7] = biological target: T1, Bromodomain and extra-terminal motif (BET) (Homo sapiens); conditions: Flp-In-T-REx-293, dose 500.0 nM, time 10-240 min; remark: listed apart in the source
[8] = biological target: T1, Bromodomain and extra-terminal motif (BET) (Homo sapiens); conditions: Flp-In-T-REx-293, dose 500.0 nM, time 10-240 min; remark: listed apart in the source
[9] = biological target: T1, Bromodomain and extra-terminal motif (BET) (Homo sapiens); conditions: Flp-In-T-REx-293, dose 500.0 nM
[10] = biological target: Bromodomain-containing protein 3 (Homo sapiens) (UniProt Q15059); assay: Inhibition of BRD3 in human U2OS cells assessed as increase in association with partner protein (TCOF1, UBTF, and RNAPI) at 500 nM; format: cell-based
[11] = biological target: Bromodomain-containing protein 3 (Homo sapiens) (UniProt Q15059); assay: Inhibition of BRD3 in human Flp-In-T-REx-293 cells assessed as increase in nucleolar protein partners (RNAPI, UBTF and TCOF1 ) at 500 nM incubated for 24 hrs by BioID assay; format: cell-based
Outline: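 Stable Flp-In T-REx HEK293 lines carrying BirA*-FLAG-tagged baits were grown in hygromycin to 80% confluence. Expression was induced with 1 μg/mL tetracycline and cells were given 50 μM biotin for 24 h. Lysis was in RIPA, with streptavidin capture for 3 h at 4°C and on-bead trypsin digestion, then LC-MS/MS. BirA*-FLAG-GFP or -NLS cells served as controls. Two biological replicates were run.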

[12] = biological target: T1, Bromodomain and extra-terminal motif (BET) (Homo sapiens); conditions: Flp-In-T-REx-293, dose 500.0 nM, time 10-240 min; remark: listed apart in the source
[13] = test system: Bromodomain-containing protein 3 (Homo sapiens), Q15059 [UNDEFINED MUTATION]; assay: Inhibition of BRD3 mutant bromodomain in human U2OS cells assessed as accumulation of BRD3 mutant in to foci at 500 nM by live cell imaging; format: cell-based
Outline: as §1

[14] = test system: Bromodomain-containing protein 2 (Homo sapiens), P25440 [UNDEFINED MUTATION]; conditions: Flp-In-T-REx-293, dose 500.0 nM, time 24.0 hrs
[15] = biological target: T1, Bromodomain and extra-terminal motif (BET) (Homo sapiens); conditions: Flp-In-T-REx-293, dose 500.0 nM, time 10-240 min; remark: listed apart in the source
[16] = biological target: T1, Bromodomain and extra-terminal motif (BET) (Homo sapiens); conditions: Flp-In-T-REx-293, dose 500.0 nM, time 10-240 min; remark: listed apart in the source
[17] = test system: U2OS; assay: Inhibition of BRD1:2 mutant bromodomain in human U2OS cells assessed as foci formation of BRD2 mutant in to foci at 500 nM by live cell imaging; format: cell-based
Outline: as §1

[18] = biological target: T1, Bromodomain and extra-terminal motif (BET) (Homo sapiens); conditions: Flp-In-T-REx-293, dose 500.0 nM, time 1.0 hrs
[19] = biological target: Bromodomain-containing protein 3 (Homo sapiens) (UniProt Q15059); assay: Inhibition of BRD3 in human U2OS cells assessed as induction of assembly of GFP-tagged BRD3 constructs in to dense foci at 500 nM measured 12 hrs after drug washout by live cell imaging; format: cell-based
Outline: as §1

[20] = test system: U2OS; assay: Effect on localization of the nucleolar proteins (PARP1, POLR1E, and TCOF1) in human U2OS cells at 500 nM; format: functional, cell-based
Outline: as §1

[21] = biological target: T1, Bromodomain and extra-terminal motif (BET) (Homo sapiens); conditions: Flp-In-T-REx-293, dose 500.0 nM, time 10-240 min; remark: listed apart in the source
[22] = biological target: Bromodomain-containing protein 3 (Homo sapiens) (UniProt Q15059); assay: Inhibition of BRD3 in human U2OS cells assessed as induction of assembly of GFP-tagged BRD3 constructs in to dense foci at 500 nM measured within 20 seconds by live cell imaging; format: cell-based; conditions: time 20.0 sec
Outline: as §1

[23] = biological target: Bromodomain-containing protein 3 (Homo sapiens) (UniProt Q15059); assay: Inhibition of BRD3 in human U2OS cells assessed as displacement of BRD3 from rDNA IGS region toward the transcribed regions at 500 nM; format: cell-based
[24] = biological target: T1, Bromodomain and extra-terminal motif (BET) (Homo sapiens); conditions: Flp-In-T-REx-293, dose 500.0 nM; remark: listed apart in the source
[25] = test system: Bromodomain-containing protein 2 (Homo sapiens), P25440 [UNDEFINED MUTATION]; conditions: U2OS, dose 500.0 nM
[26] = test system: Bromodomain-containing protein 1 (Homo sapiens), O95696 [UNDEFINED MUTATION]; assay: Inhibition of BRD1 mutant bromodomain in human U2OS cells expressing BD1 mutant assessed as diffuse nuclear localization of BD1 mutant in asynchronously growing cells at 500 nM by live cell imaging; format: cell-based
Outline: as §1

Bromodomain-containing protein 3 (Homo sapiens), sequence (Q15059 2-726 limits assumed): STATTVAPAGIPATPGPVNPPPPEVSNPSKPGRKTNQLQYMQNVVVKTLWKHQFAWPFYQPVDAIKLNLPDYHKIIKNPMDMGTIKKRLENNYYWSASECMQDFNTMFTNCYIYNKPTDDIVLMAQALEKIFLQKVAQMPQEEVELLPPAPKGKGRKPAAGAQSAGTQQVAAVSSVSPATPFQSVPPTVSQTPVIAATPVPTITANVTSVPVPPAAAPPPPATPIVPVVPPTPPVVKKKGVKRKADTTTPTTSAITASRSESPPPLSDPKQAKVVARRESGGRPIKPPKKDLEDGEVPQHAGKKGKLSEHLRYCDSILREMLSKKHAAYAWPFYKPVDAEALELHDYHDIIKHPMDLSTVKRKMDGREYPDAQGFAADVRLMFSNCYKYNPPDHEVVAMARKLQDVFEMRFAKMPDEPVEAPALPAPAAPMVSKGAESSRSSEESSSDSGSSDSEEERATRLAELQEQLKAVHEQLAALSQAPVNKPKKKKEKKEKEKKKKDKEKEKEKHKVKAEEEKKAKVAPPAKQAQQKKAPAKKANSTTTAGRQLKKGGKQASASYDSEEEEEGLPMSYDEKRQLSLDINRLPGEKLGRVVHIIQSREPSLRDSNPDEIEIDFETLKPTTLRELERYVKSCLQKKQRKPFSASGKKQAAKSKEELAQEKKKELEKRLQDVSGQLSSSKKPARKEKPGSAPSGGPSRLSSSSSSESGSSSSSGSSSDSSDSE
Bromodomain-containing protein 2 (Homo sapiens), P25440 [UNDEFINED MUTATION], sequence (P25440 whole entry, looked up, change not shown): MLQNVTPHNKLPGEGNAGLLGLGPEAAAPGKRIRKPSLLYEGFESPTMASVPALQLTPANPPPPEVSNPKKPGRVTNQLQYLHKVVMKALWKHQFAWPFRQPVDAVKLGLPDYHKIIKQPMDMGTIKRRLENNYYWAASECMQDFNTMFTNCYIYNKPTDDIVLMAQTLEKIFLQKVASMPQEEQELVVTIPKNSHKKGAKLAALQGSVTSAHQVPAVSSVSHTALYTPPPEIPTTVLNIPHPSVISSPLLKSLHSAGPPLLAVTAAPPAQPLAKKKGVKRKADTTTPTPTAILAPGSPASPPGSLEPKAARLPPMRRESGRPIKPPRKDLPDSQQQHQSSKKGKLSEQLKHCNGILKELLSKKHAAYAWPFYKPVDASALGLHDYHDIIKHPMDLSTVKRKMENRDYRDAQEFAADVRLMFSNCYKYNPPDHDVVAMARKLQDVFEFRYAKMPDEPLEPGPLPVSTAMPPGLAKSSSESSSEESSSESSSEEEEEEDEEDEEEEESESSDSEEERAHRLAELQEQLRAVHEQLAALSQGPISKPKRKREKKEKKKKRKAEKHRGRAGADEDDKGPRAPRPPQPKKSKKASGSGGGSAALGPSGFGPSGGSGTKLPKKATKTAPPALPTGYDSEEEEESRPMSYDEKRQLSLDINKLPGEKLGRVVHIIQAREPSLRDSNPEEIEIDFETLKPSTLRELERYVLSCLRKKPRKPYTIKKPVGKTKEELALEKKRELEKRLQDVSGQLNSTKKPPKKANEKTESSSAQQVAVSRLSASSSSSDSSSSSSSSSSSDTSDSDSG
Bromodomain-containing protein 2 (Homo sapiens), sequence (P25440 whole entry, looked up): as the sequence (P25440 whole entry, looked up, change not shown) above
Bromodomain-containing protein 3 (Homo sapiens), Q15059 [UNDEFINED MUTATION], sequence (Q15059 whole entry, looked up, change not shown): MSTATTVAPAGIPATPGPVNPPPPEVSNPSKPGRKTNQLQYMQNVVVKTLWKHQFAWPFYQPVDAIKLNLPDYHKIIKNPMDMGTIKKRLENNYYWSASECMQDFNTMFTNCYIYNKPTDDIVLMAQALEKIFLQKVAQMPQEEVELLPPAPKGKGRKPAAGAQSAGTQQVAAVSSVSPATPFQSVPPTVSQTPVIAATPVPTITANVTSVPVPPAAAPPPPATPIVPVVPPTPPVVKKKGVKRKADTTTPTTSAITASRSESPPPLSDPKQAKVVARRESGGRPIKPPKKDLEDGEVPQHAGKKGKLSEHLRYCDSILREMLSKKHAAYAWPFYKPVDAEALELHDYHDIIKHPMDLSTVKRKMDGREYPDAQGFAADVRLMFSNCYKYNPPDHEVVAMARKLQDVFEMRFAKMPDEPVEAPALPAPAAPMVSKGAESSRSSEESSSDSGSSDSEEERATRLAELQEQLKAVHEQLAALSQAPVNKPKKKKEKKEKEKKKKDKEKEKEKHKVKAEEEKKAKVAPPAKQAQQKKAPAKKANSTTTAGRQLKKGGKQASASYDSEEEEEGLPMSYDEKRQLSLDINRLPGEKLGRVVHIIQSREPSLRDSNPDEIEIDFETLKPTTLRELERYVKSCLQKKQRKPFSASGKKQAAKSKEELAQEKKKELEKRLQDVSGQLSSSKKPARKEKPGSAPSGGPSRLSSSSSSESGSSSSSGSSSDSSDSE
Bromodomain-containing protein 1 (Homo sapiens), O95696 [UNDEFINED MUTATION], sequence (O95696 whole entry, looked up, change not shown): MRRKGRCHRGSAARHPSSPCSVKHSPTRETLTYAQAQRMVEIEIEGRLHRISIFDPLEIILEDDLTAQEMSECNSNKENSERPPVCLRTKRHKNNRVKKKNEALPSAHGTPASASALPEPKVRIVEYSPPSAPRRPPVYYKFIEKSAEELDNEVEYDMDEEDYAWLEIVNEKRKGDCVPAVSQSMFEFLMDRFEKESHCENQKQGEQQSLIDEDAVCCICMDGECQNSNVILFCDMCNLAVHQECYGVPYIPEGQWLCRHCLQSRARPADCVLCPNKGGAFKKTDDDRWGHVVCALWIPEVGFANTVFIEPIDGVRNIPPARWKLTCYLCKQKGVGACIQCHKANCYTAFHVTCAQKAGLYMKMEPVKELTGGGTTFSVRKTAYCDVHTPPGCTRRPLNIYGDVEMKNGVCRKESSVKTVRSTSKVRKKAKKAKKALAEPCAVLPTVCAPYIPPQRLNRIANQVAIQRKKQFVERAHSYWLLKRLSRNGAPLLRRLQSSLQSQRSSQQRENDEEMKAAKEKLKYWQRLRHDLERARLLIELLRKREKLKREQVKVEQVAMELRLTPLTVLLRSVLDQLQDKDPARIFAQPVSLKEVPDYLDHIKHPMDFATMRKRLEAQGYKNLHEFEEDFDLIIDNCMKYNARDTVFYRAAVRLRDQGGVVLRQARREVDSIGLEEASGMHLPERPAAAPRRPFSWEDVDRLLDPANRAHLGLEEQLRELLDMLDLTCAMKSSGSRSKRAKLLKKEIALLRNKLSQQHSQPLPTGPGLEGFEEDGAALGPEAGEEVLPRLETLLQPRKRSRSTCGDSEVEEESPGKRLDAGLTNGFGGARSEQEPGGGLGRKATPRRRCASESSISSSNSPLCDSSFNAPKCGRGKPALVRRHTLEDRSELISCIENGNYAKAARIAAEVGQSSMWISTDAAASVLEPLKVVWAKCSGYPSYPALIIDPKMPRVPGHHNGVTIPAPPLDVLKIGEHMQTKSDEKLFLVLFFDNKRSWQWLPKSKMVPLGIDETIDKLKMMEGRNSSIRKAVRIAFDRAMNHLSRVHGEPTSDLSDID
BRD4/BRD9 (Homo sapiens), sequence (Q9H8M2 whole entry, looked up, other chains not shown): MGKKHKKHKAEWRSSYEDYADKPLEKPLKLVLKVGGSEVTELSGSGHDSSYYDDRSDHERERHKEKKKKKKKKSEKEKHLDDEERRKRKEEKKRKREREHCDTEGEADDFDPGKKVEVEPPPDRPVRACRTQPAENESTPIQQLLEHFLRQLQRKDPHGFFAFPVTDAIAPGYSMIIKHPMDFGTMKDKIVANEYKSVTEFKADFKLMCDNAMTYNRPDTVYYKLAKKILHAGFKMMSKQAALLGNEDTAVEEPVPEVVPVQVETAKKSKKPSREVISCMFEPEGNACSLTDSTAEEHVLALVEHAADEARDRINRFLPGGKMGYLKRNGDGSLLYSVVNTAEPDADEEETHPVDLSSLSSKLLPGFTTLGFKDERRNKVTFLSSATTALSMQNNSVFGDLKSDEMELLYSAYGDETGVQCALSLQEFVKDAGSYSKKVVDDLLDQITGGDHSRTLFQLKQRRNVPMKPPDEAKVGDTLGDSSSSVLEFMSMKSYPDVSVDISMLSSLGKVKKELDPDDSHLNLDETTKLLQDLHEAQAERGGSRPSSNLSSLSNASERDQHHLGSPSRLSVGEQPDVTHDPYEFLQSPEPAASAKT

**Q.** For `Cc1sc2c(c1C)C(c1ccc(Cl)cc1)=N[C@@H](CC(=O)OC(C)(C)C)c1nnc(C)n1-2`, which inhibition [1] is on record?
**A.** Active

**Q.** And the log2FC [2]?
**A.** > 2

**Q.** What about the inhibition [3] of the same molecule?
**A.** Active

**Q.** What about the inhibition [4] of the same molecule?
**A.** inactive

**Q.** What about the inhibition [5] of the same molecule?
**A.** Active

**Q.** What about the inhibition [6] of the same molecule?
**A.** Active

**Q.** And the inhibition [7]?
**A.** Active

**Q.** And the inhibition [8]?
**A.** Active

**Q.** And the inhibition [9]?
**A.** Active

**Q.** And the inhibition [10]?
**A.** Active

**Q.** What about the inhibition [11] of the same molecule?
**A.** Active

**Q.** And the log2FC [12]?
**A.** > 2

**Q.** And the inhibition [13]?
**A.** Active

**Q.** What about the inhibition [14] of the same molecule?
**A.** inactive

**Q.** And the inhibition [15]?
**A.** Active

**Q.** And the log2FC [16]?
**A.** 2

**Q.** And the inhibition [17]?
**A.** inactive

**Q.** And the inhibition [18]?
**A.** Active

**Q.** What about the inhibition [19] of the same molecule?
**A.** Active

**Q.** And the Activity [20]?
**A.** inactive

**Q.** And the inhibition [21]?
**A.** Active

**Q.** What about the inhibition [22] of the same molecule?
**A.** Active

**Q.** What about the inhibition [23] of the same molecule?
**A.** Active

**Q.** What about the inhibition [24] of the same molecule?
**A.** Active

**Q.** And the inhibition [25]?
**A.** inactive

**Q.** And the inhibition [26]?
**A.** inactive
